Measured values: ChEMBL document CHEMBL1142210, “Plasmid-mediated KPC-2 in a Klebsiella pneumoniae isolate from China” (2007)
Values after ≈ are worked out from the molar mass of the structure shown.

Columns and labels:
Format in all cases: functional
[1] = test system: Escherichia coli; assay: Antimicrobial activity against Escherichia coli DH5-alpha with pGEM-T EASY expressing TEM1 gene by agar dilution method; details: DH5alpha
Procedure, shortened: (§1)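 Agar dilution MIC testing run per CLSI (formerly NCCLS) guidelines. Where an agent was combined with clavulanic acid, the clavulanic acid was held at a fixed 4 μg/ml.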

[2] = test system: Escherichia coli; assay: Antimicrobial activity against Escherichia coli DH5alpha by agar dilution method; procedure, shortened: as §1
[3] = test system: Escherichia coli; assay: Antimicrobial activity against Escherichia coli DH5-alpha with pYW2 expressing KPC2 and TEM1 gene by agar dilution method; details: DH5alpha; procedure, shortened: as §1
[4] = test system: Klebsiella pneumoniae; assay: Antimicrobial activity against carbapenem-resistant Klebsiella pneumoniae ZR01 from patient sputum by agar dilution method; procedure, shortened: as §1
[5] = test system: Escherichia coli; assay: Antimicrobial activity against Escherichia coli DH5-alpha pYW1 transformants expressing KPC2 gene by agar dilution method; details: DH5alpha; procedure, shortened: as §1

Molecule: NCC[C@H](O)C(=O)N[C@@H]1C[C@H](N)[C@@H](O[C@H]2O[C@H](CN)[C@@H](O)[C@H](O)[C@H]2O)[C@H](O)[C@H]1O[C@H]1O[C@H](CO)[C@@H](O)[C@H](N)[C@H]1O [AMIKACIN]
- MIC [1]: 1 µg/mL (≈ 1.71 µM)
- MIC [2]: 1 µg/mL (≈ 1.71 µM)
- MIC [3]: 1 µg/mL (≈ 1.71 µM)
- MIC [4]: > 256 µg/mL
- MIC [5]: 1 µg/mL (≈ 1.71 µM)

Molecule: C[C@H]1[C@H](NC(=O)/C(=N\OC(C)(C)C(=O)O)c2csc(N)n2)C(=O)N1S(=O)(=O)O [AZTREONAM]
- MIC [3]: 64 µg/mL (≈ 147 µM)
- MIC [4]: > 256 µg/mL
- MIC [5]: 32 µg/mL (≈ 73.5 µM)

Molecule: CO/N=C(\C(=O)N[C@@H]1C(=O)N2C(C(=O)[O-])=C(C[N+]3(C)CCCC3)CS[C@H]12)c1csc(N)n1 [CEFEPIME]
- MIC [1]: 0.125 µg/mL (≈ 0.26 µM)
- MIC [2]: 0.032 µg/mL (≈ 0.0666 µM)
- MIC [4]: > 256 µg/mL
- MIC [5]: 2 µg/mL (≈ 4.16 µM)

Molecule: CO/N=C(\C(=O)N[C@@H]1C(=O)N2C(C(=O)O)=C(COC(C)=O)CS[C@H]12)c1csc(N)n1 [CEFOTAXIME]
- MIC [1]: 0.094 µg/mL (≈ 0.206 µM)
- MIC [2]: 0.094 µg/mL (≈ 0.206 µM)
- MIC [3]: 32 µg/mL (≈ 70.3 µM)
- MIC [4]: > 256 µg/mL
- MIC [5]: 4 µg/mL (≈ 8.78 µM)

Molecule: CC(C)(O/N=C(\C(=O)N[C@@H]1C(=O)N2C(C(=O)[O-])=C(C[n+]3ccccc3)CS[C@H]12)c1csc(N)n1)C(=O)O [CEFTAZIDIME]
- MIC [1]: 0.5 µg/mL (≈ 0.915 µM)
- MIC [2]: 0.25 µg/mL (≈ 0.457 µM)
- MIC [3]: 32 µg/mL (≈ 58.5 µM)
- MIC [4]: > 256 µg/mL
- MIC [5]: 4 µg/mL (≈ 7.32 µM)

Molecule: CO/N=C(\C(=O)N[C@@H]1C(=O)N2C(C(=O)O)=C(CSc3nc(=O)c(O)nn3C)CS[C@H]12)c1csc(N)n1 [CEFTRIAXONE]
- MIC [1]: 0.094 µg/mL (≈ 0.169 µM)
- MIC [2]: 0.094 µg/mL (≈ 0.169 µM)
- MIC [3]: 64 µg/mL (≈ 115 µM)
- MIC [4]: > 256 µg/mL
- MIC [5]: 8 µg/mL (≈ 14.4 µM)

Molecule: O=C(O)c1cn(C2CC2)c2cc(N3CCNCC3)c(F)cc2c1=O [CIPROFLOXACIN]
- MIC [4]: > 32 µg/mL

Molecule: C[C@@H](O)[C@H]1C(=O)N2C(C(=O)O)=C(S[C@@H]3CN[C@H](C(=O)Nc4cccc(C(=O)O)c4)C3)[C@H](C)[C@H]12 [ERTAPENEM]
- MIC [1]: 0.012 µg/mL (≈ 0.0252 µM)
- MIC [2]: 0.008 µg/mL (≈ 0.0168 µM)
- MIC [3]: 2 µg/mL (≈ 4.21 µM)
- MIC [4]: > 256 µg/mL
- MIC [5]: 0.5 µg/mL (≈ 1.05 µM)

Molecule: C[C@@H](O)[C@H]1C(=O)N2C(C(=O)O)=C(SCCNC=N)C[C@H]12 [IMIPENEM ANHYDROUS]
- MIC [3]: 8 µg/mL (≈ 26.7 µM)
- MIC [4]: > 32 µg/mL
- MIC [5]: 4 µg/mL (≈ 13.4 µM)

Molecule: C[C@@H](O)[C@H]1C(=O)N2C(C(=O)O)=C(S[C@@H]3CN[C@H](C(=O)N(C)C)C3)[C@H](C)[C@H]12 [MEROPENEM]
- MIC [1]: 0.06 µg/mL (≈ 0.156 µM)
- MIC [2]: 0.06 µg/mL (≈ 0.156 µM)
- MIC [3]: 4 µg/mL (≈ 10.4 µM)
- MIC [4]: > 32 µg/mL
- MIC [5]: 4 µg/mL (≈ 10.4 µM)

Molecule: CO[C@H]1/C=C/O[C@@]2(C)Oc3c(C)c(O)c4c(O)c(c(/C=N/N5CCN(C)CC5)c(O)c4c3C2=O)NC(=O)/C(C)=C\C=C\[C@H](C)[C@H](O)[C@@H](C)[C@@H](O)[C@@H](C)[C@H](OC(C)=O)[C@@H]1C [RIFAMPIN]
- MIC [1]: 16 µg/mL (≈ 19.4 µM)
- MIC [2]: 16 µg/mL (≈ 19.4 µM)
- MIC [3]: 16 µg/mL (≈ 19.4 µM)
- MIC [4]: 16 µg/mL (≈ 19.4 µM)
- MIC [5]: 16 µg/mL (≈ 19.4 µM)

Molecule: COLISTIN
- MIC [1]: 0.5 µg/mL
- MIC [2]: 0.5 µg/mL
- MIC [3]: 0.5 µg/mL
- MIC [4]: 0.5 µg/mL
- MIC [5]: 0.5 µg/mL

Molecule: POLYMYXIN B
- MIC [1]: 1 µg/mL
- MIC [2]: 1 µg/mL
- MIC [3]: 1 µg/mL
- MIC [4]: 2 µg/mL
- MIC [5]: 1 µg/mL
